For assay [1], the target named is T1, Peroxisome proliferator-activated receptor alpha (Homo sapiens) (UniProt Q07869).
T1 sequence (whole entry): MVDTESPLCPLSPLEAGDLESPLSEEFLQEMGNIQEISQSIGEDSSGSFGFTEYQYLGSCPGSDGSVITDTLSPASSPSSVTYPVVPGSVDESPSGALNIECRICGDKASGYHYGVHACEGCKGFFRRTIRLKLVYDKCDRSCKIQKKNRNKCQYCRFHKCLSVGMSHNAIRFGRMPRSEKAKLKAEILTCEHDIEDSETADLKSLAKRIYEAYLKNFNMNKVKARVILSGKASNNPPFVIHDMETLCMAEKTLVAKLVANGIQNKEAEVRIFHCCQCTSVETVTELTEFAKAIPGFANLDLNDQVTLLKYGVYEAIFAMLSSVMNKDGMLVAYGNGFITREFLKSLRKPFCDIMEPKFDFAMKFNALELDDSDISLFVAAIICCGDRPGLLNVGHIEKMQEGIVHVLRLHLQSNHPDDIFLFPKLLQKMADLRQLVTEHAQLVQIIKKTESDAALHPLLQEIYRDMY
Put plainly: Transactivation of human PPARalpha expressed in human HepG2 cells co-transfected with PPRE3-TK-Luc by luciferase reporter gene assay relative to WY14643. It is filed as cell-based. In a few lines:
(§1)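 Same HepG2 hPPARα or hPPARγ / PPRE3-TK-luc luciferase transactivation assay. Efficacy expressed as percent of maximal response, normalized to 100% for the reference agonist: WY-14643 for α, rosiglitazone for γ.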

In assay [2] the target is T2, Peroxisome proliferator-activated receptor gamma (Homo sapiens, UniProt P37231).
T2 sequence (P37231 whole entry): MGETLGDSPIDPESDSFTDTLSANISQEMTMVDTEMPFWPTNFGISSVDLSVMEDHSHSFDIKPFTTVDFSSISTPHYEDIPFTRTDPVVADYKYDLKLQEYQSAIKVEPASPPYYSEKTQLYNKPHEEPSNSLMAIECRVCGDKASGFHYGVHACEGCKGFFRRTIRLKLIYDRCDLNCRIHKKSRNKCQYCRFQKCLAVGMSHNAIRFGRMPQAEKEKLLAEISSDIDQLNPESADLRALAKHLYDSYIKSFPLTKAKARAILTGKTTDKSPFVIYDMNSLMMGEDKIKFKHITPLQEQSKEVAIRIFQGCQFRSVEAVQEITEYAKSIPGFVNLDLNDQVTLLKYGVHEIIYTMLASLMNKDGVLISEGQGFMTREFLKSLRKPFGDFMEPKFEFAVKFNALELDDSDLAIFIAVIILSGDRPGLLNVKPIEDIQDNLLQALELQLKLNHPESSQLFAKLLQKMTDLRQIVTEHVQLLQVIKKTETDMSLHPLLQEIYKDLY
Put plainly: Transactivation of human PPARgamma expressed in human HepG2 cells co-transfected with PPRE3-TK-Luc by luciferase reporter gene assay. Type of assay: cell-based. A digest of the protocol:
(§2)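 HepG2 cells transfected with pSG5 vector carrying hPPARα, hPPARγ or hPPARδ cDNA, co-transfected with PPRE3-TK-luc. Firefly luciferase activity measured with a commercial kit. β-galactosidase activity read on an ELISA reader. Controls: WY14643 (α), rosiglitazone (γ), GW501516 (δ).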

For assay [3], the target named is T3, Peroxisome proliferator-activated receptor gamma (Homo sapiens) (UniProt P37231).
T3 sequence (whole entry): T2 sequence (P37231 whole entry)
Kind of assay: Transactivation of human PPARgamma expressed in human HepG2 cells co-transfected with PPRE3-TK-Luc by luciferase reporter gene assay relative to Rosiglitazone. Type of assay: cell-based. A digest of the protocol:
as §1

Assay [4] has as its target T4, Peroxisome proliferator-activated receptor delta (Homo sapiens) (UniProt Q03181).
T4 sequence (whole entry): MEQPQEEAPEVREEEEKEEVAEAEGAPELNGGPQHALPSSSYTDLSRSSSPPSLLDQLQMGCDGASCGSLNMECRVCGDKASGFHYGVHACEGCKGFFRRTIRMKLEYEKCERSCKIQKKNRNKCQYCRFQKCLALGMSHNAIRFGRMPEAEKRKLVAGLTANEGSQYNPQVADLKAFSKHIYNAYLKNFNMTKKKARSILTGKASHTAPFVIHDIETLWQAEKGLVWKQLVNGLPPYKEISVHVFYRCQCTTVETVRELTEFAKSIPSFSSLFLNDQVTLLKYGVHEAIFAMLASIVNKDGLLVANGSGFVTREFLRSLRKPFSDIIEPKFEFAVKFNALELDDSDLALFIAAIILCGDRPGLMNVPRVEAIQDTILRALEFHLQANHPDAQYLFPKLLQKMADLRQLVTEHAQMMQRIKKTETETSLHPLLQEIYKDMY
Put plainly: Transactivation of human PPARdelta expressed in human HepG2 cells co-transfected with PPRE3-TK-Luc by luciferase reporter gene assay. Type of assay: cell-based. A digest of the protocol:
as §2

Assay [5] deals with Mus musculus. Put plainly: Reduction in serum triglyceride level in Swiss albino mouse at 10 mg/kg, po administered for 6 days relative to control. It is filed as functional. The arrangement: scale not given: the % may be the effect or the level left. In a few lines: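 Male Swiss albino mice aged 6–8 weeks were given 10 mg/kg/day orally for 6 days. Serum triglyceride was expressed as % change versus vehicle controls, mean of n = 6.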

For assay [6], the target named is T5, Peroxisome proliferator-activated receptor alpha (Homo sapiens, UniProt Q07869).
T5 sequence (Q07869 whole entry): T1 sequence (whole entry)
Kind of assay: Transactivation of human PPARalpha expressed in human HepG2 cells co-transfected with PPRE3-TK-Luc by luciferase reporter gene assay. It is filed as cell-based.

The test system of assay [7] is Mus musculus. Put plainly: Antihyperglycemic activity in db/db mouse assessed as reduction in glucose level at 3 mg/kg/day, po administered for 6 days relative to control. It is filed as functional. Also on record: scale not given: the % may be the effect or the level left. In a few lines: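 Male db/db mice aged 6–8 weeks were dosed orally once daily for 6 days. Plasma glucose was then measured and expressed as % change versus vehicle-treated controls.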

Results on 10 molecules are retold here after ChEMBL document CHEMBL1811848 (Bioorg Med Chem Lett, 2011).

The structures appear in SMILES notation. Active and inactive are the calls of the source. The calls are words filed in the database; no cut-off is given here.

As for `CCO[C@@H](Cc1ccc(OCc2nc(-c3sccc3C)oc2C)cc1)C(=O)O`, the Emax turned out to be 106% in assay [1] and 88% in assay [3]. Besides, the EC50 in assay [2] amounted to 0.0003 nM. For the same molecule, the result in assay [4] was inactive. The same molecule registered an Activity with Mus musculus [5] of 72%.
Consider `CCO[C@@H](Cc1ccc(OCCc2nc(-c3cccs3)oc2C)cc1)C(=O)O`, for which the results for the EC50 in assay [6] and in assay [2] were 0.1 nM and 0.05 nM, respectively. In addition, the Emax in assay [1] came out at 126%; in assay [3] it was 104%. The outcome in assay [4] was inactive. The molecule further came in with an Activity in the assay with Mus musculus [5] of 78%.
Take `CCO[C@@H](Cc1ccc(OCCc2nc(-c3ccc(-c4ccccc4)s3)oc2C)cc1)C(=O)O`: the EC50 in assay [6] turned out to be 22 nM; in assay [2], 4.5 nM. In addition, the result in assay [4] was inactive. In the assay on Mus musculus [5], this molecule registered an Activity of 62%.
In the case of `CCO[C@@H](Cc1ccc(OCCc2nc(-c3ccsc3)oc2C)cc1)C(=O)O`, the values for the EC50 in assay [6] and in assay [2] were 1.9 nM and 0.6 nM, respectively. Further, the Emax is 114% in assay [1] and 87% in assay [3]. Further, in assay [4], the result was inactive. In the assay on Mus musculus [5], this molecule displayed an Activity of 62%.
Consider `CCO[C@@H](Cc1ccc(OCc2nc(-c3cccs3)oc2C)cc1)C(=O)O`, for which the EC50 in assay [6] was found to be 0.026 nM; in assay [2] it was 0.0015 nM. Besides, the Emax amounted to 134% in assay [1] and 107% in assay [3]. For the same molecule, the result in assay [4] was inactive. The molecule further came in with an Activity in the assay on Mus musculus [5] of 72%.
As to `CCO[C@@H](Cc1ccc(OCc2nc(-c3ccc(-c4ccccc4)s3)oc2C)cc1)C(=O)O`, the values for the EC50 in assay [6] and in assay [2] were 20 nM and 3 nM, respectively. Also, the results for the Emax in assay [1] and in assay [3] were 93% and 104%, respectively. In addition, the outcome in assay [4] was inactive. The molecule further registered an Activity in the assay on Mus musculus [5] of 57%.
As to `CCO[C@@H](Cc1ccc(OCCc2ccc(OS(C)(=O)=O)cc2)cc1)C(=O)O` [TESAGLITAZAR], the Activity in the assay on Mus musculus [7] amounted to 55%.
As to `CCO[C@@H](Cc1ccc(OCc2nc(-c3ccsc3)oc2C)cc1)C(=O)O`, the figures for the EC50 in assay [6] and in assay [2] were 3 nM and 2.7 nM, respectively. Moreover, the results for the Emax in assay [1] and in assay [3] were 147% and 99%, respectively. In addition, the outcome in assay [4] was inactive. In the assay with Mus musculus [5], the Activity is 70%.
On to `CCO[C@@H](Cc1ccc(OCCc2nc(-c3sccc3C)oc2C)cc1)C(=O)O`, for which the figures for the Emax in assay [1] and in assay [3] were 96% and 192%, respectively. The same molecule had an EC50 in assay [2] of 0.0001 nM. In addition, the outcome in assay [4] was inactive. The molecule also gave an Activity in the assay with Mus musculus [5] of 67%.
`CCO[C@@H](Cc1ccc(OCc2nc(-c3ccc(C)s3)oc2C)cc1)C(=O)O`: the results for the Emax in assay [1] and in assay [3] were 151% and 120%, respectively. This molecule returned an EC50 in assay [2] of 0.0002 nM. The outcome in assay [4] was inactive. The figures for the Activity in the assay with Mus musculus [5] and in the assay with Mus musculus [7] were 69% and 67%, respectively.
